Publication PMC9444296 (Investigative Radiology, 2022)
Where two headings read alike, the source gives them in different places.

Experiments:
[1] = Metabolic stability in SD rat hepatocytes; type: in vitro ADME; details: 2 hours of incubation, LC-MS/MS
[2] = molecular target: MATE1 (Homo sapiens, UniProt Q96FL8); assay: MATE1 inhibition, HEK293 cells; type: in vitro ADME; details: 1, 5, 10, 50, and 100 μM
[3] = molecular target: OAT3 (Homo sapiens, UniProt Q8TCC7); assay: OAT3 inhibition, HEK293 cells; type: in vitro ADME; details: 1, 5, 10, 50, and 100 μM
OAT3, sequence (Q8TCC7 whole entry): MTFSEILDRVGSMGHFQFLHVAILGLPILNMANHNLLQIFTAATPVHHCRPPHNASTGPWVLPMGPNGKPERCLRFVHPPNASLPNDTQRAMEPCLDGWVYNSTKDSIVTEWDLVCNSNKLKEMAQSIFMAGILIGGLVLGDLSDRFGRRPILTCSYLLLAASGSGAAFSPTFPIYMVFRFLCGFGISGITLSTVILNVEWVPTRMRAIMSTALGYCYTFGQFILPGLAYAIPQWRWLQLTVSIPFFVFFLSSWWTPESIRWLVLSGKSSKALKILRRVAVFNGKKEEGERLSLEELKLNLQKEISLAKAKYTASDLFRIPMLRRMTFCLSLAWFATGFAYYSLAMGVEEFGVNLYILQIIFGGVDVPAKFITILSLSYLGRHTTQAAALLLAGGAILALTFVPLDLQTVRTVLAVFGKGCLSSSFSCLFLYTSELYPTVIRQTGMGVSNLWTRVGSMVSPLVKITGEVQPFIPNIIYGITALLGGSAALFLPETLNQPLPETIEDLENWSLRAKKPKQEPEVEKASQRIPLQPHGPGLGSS

[4] = molecular target: hERG (Homo sapiens, UniProt Q12809); details: HEK293, whole-cell patch clamp
hERG, sequence (Q12809 whole entry): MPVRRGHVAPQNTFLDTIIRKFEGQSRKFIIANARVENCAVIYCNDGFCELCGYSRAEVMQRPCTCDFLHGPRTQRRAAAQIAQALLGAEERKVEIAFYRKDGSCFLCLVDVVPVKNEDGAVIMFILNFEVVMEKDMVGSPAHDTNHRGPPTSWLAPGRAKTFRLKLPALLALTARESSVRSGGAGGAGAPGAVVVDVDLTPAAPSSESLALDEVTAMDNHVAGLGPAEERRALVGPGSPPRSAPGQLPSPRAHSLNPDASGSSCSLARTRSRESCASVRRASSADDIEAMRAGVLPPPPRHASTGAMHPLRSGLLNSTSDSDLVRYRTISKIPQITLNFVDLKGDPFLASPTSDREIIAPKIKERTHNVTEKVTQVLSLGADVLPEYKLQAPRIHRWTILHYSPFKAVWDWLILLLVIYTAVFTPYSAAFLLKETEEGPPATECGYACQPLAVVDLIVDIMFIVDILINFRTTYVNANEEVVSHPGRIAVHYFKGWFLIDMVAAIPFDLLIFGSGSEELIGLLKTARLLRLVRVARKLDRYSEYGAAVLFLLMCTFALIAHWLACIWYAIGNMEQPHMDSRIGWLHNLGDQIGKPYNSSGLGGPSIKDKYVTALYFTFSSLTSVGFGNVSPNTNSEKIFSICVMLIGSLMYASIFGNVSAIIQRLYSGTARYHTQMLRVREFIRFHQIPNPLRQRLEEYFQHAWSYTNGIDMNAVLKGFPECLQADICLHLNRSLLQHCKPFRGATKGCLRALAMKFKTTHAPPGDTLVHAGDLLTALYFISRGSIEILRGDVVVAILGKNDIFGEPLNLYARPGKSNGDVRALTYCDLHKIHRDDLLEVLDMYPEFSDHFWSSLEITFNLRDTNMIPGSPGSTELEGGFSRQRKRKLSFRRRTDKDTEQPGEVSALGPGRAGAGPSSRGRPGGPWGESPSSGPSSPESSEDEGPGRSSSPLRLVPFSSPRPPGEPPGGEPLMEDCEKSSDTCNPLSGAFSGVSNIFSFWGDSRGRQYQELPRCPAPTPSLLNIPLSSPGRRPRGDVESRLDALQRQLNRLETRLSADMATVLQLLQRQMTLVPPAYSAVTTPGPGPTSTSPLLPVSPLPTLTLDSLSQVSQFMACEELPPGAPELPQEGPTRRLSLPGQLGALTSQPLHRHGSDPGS

[5] = molecular target: CYP2C19 (Homo sapiens, UniProt P33261); assay: CYP2C19 inhibition in human liver microsomes; type: in vitro ADME; details: 0.01, 0.1, 1, 10, and 100 μM, pooled human liver microsomes 0.5 mg/mL
CYP2C19, sequence (P33261 whole entry): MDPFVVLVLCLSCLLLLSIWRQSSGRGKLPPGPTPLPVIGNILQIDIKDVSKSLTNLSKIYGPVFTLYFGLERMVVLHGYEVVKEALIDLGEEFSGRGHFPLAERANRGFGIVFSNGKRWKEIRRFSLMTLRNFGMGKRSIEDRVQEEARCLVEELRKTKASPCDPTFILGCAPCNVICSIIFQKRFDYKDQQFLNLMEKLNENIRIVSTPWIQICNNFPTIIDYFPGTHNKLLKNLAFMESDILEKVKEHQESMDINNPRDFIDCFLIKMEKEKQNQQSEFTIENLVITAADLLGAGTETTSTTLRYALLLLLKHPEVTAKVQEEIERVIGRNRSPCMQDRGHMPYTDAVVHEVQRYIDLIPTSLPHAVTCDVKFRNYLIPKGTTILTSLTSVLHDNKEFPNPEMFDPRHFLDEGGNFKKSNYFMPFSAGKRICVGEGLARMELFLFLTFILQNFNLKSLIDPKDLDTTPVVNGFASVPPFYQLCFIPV

[6] = Metabolic stability in beagle dog hepatocytes; type: in vitro ADME; details: 2 hours of incubation, LC-MS/MS
[7] = Plasma protein binding, human plasma; type: in vitro ADME; details: 37°C, 3 min, 10 kDa ultrafiltration, Gd by ICP-OES, n = 4
Method in brief: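 Test compound at 50, 80 or 110 μM was incubated with human, dog or rat plasma (alongside HSA 40 mg/mL and PBS) at 37°C for 3 min. Mixtures were kept overnight and centrifuged to remove insolubles. Gd was measured by ICP-OES, and the binding ratio was taken as bound over total concentration.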

[8] = molecular target: OATP1B3 (Homo sapiens, UniProt Q9NPD5); assay: OATP1B3 inhibition, HEK293 cells; type: in vitro ADME; details: 1, 5, 10, 50, and 100 μM
OATP1B3, sequence (Q9NPD5 whole entry): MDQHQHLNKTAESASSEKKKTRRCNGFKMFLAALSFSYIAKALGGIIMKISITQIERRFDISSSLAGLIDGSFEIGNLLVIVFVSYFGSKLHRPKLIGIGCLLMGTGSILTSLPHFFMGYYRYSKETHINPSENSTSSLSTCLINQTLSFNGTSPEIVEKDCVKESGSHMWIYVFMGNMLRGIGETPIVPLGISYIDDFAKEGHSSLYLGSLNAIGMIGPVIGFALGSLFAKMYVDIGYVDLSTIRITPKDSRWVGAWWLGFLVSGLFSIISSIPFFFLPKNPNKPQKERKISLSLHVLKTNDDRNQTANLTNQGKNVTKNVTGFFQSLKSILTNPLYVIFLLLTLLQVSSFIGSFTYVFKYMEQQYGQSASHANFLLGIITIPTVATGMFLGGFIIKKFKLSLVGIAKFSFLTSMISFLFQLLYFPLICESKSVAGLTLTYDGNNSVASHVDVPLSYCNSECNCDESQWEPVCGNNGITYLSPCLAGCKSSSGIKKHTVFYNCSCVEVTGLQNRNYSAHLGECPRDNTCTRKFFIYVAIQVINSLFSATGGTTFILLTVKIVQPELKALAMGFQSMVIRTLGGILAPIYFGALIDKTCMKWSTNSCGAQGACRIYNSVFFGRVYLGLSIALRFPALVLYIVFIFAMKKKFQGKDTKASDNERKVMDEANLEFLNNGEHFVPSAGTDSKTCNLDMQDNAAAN

MATE1, sequence (Q96FL8 whole entry): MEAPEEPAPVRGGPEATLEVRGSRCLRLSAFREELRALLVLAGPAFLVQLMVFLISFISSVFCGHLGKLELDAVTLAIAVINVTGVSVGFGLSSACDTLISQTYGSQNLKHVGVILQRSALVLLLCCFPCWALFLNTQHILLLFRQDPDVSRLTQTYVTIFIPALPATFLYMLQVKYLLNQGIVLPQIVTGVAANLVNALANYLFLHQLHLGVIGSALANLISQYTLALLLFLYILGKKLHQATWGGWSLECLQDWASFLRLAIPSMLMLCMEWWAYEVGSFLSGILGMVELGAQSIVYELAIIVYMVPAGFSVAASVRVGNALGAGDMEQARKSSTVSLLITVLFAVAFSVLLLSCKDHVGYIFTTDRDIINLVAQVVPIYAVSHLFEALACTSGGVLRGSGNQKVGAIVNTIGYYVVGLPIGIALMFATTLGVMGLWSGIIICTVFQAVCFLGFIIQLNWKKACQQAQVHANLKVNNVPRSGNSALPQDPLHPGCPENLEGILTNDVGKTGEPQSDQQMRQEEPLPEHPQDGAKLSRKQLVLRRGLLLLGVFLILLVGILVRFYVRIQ

Substance: ZD2-N3-Gd(HP-DO3A) [MT218]
- remaining MT218 [1]: 67.5%
- inhibition of MATE1 transporter activity [2]: no inhibition potential
- inhibition of OAT3 transporter activity [3]: no inhibition potential
- average inhibition of the hERG currents ([4]; 30.69 μM): 36.87% ± 6.93%
- average inhibition of the hERG currents ([4]; 103.54 μM): 52.19% ± 0.82%
- inhibition of CYP2C19 activity [5]: did not inhibit
- remaining MT218 [6]: 41.0%
- binding ratio to plasma proteins ([7]; 50 μM): 47.31%
- binding ratio to plasma proteins ([7]; 80 μM): 45.15%
- binding ratio to plasma proteins ([7]; 110 μM): 40.50%
- inhibition of OATP1B3 transporter activity [8]: no inhibition potential
